This is an account of results in paper PMC10246735 (European journal of medicinal chemistry, 2023).

Each structure is given as a SMILES string.

For one series, the target named is recombinant CYP3A4 (Homo sapiens, UniProt P08684). Briefly: Equilibrium spectral titration of recombinant CYP3A4. The class given is binding. As to conditions: for high spin content: estimated at the end of equilibrium titrations relative to azamulin-bound CYP3A4 (100% high-spin conversion); for Kd: read-out: S50, ligand concentration at half-saturation (equivalent to Kd), 0.1 M phosphate buffer, pH 7.4; for Kd / nH, Hill coefficient: sigmoidal fittings to titration plots, mean of three ± SD. The gist of the method: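 Codon-optimized full-length human CYP3A4 (1.5–2 μM) in 0.1 M phosphate buffer, pH 7.4, with 20% glycerol and 1 mM dithiothreitol, at ambient temperature. DMSO-dissolved ligand added in small aliquots (final solvent <2%). Titration plots were built from difference absorbance spectra. Sigmoidal fits gave S50 (half-saturation ligand concentration, equivalent to Kd) and Hill coefficient; hyperbolic fits gave Kd.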
recombinant CYP3A4, sequence (P08684 whole entry): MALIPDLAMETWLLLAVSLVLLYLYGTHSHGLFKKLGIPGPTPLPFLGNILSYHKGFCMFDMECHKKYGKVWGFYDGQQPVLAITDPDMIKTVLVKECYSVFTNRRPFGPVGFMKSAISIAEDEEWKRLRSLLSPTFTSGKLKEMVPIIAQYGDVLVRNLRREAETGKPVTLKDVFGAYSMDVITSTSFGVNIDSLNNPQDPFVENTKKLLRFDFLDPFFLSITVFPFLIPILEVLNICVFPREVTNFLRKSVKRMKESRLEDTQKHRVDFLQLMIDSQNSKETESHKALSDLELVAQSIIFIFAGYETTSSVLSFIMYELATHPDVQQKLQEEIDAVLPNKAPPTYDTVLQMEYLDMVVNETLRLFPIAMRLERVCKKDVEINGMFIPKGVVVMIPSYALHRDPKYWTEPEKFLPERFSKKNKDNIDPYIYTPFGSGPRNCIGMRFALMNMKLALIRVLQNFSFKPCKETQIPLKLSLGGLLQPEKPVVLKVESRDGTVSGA

In series [1] the test system is LNCaP (AR+) androgen-sensitive human prostate adenocarcinoma cells. The series is described as follows: MTT antiproliferative activity assay on LNCaP cells. The class given is cell-based.
Series [2] concerns PC3 (AR−) androgen-insensitive human prostate adenocarcinoma cells. The series is described as follows: MTT antiproliferative activity assay on PC3 cells. The class given is cell-based. To be noted: 48 h, read-out: IC50 (concentration of drug inhibiting cell growth by 50%), PC3 (AR−). Background: Tetrazolium dyes change colour on reduction, which living cells bring about.

For the molecule `C[C@]12CCC(=O)C[C@@H]1CC[C@@H]1[C@@H]2CC[C@@]2(C)[C@H]1CC[C@@]2(O)C/C=C/C[C@]1(O)CC[C@H]2[C@@H]3CC[C@H]4CC(=O)CC[C@]4(C)[C@H]3CC[C@@]21C` [Compound 15, ((E)-17,17’-(but-2-ene-1,4-diyl))bis(androst-3-one-17β-ol)], the high spin content on recombinant CYP3A4 is given as 33 ± 3%.

For `C=CC[C@]1(O)CC[C@H]2[C@@H]3CC[C@H]4CC(=O)CC[C@]4(C)[C@H]3CC[C@@]21C` [Compound 14, 17α-allyl-androst-3-one-17β-ol], on recombinant CYP3A4, the high spin content is reported as 71 ± 3%; the Kd amounted to 17 ± 2 µM; the “nH, Hill coefficient” value amounted to 1.76 ± 0.06.

Turning to `C[C@]12CCC(=O)C=C1CC[C@@H]1[C@@H]2CC[C@@]2(C)[C@H]1CC[C@@]2(O)C/C=C/C[C@]1(O)CC[C@H]2[C@@H]3CCC4=CC(=O)CC[C@]4(C)[C@H]3CC[C@@]21C` [Compound 11, ((E)-17,17’-(but-2-ene-1,4-diyl))bis(androst-4-en-3-one-17β-ol)], the high spin content on recombinant CYP3A4 was 92 ± 4%. The “fold higher affinity for CYP3A4 compared to 15” value at recombinant CYP3A4 (ratio of Kd) stood at 40 fold. In addition, in series [1] (LNCaP (AR+) cells, ratio of IC50), the “fold more potent than the reference drug CPA” value is given as ~ 3.5 times. Also, the “fold more potent on AR+ LNCaP than AR− PC3 cells” value in series [1] (ratio of IC50 PC3 / LNCaP) is given as ~ 3.7 times.

Consider `CC(=O)O[C@]1(C(C)=O)CC[C@H]2[C@@H]3C=C(Cl)C4=CC(=O)[C@@H]5C[C@@H]5[C@]4(C)[C@H]3CC[C@@]21C` [CPA, cyproterone acetate, reference compound], for which the IC50 in series [2] turned out to be 84.3 µM; in series [1] (Homo sapiens, LNCaP/AR, 48 h, read-out: IC50 (concentration of drug inhibiting cell growth by 50%), LNCaP (AR+)), 40.7 µM.

With `C=CC[C@]1(O)CC[C@H]2[C@@H]3CCC4=CC(=O)CC[C@]4(C)[C@H]3CC[C@@]21C` [Compound 10, 17α-allyl-androst-4-en-3-one-17β-ol], at recombinant CYP3A4, the high spin content is 70 ± 2%; the Kd came to 22 ± 4 µM; the “nH, Hill coefficient” value turned out to be 1.52 ± 0.02.
